# Screening results (PubChem)
# HIV Rev-RRE inh = HIV-1 Rev-RRE binding inhibitors, primary screen, biochemical, FRET, protein-RNA interaction; P05866; Rev peptide-RRE RNA binding; inhibition, % at 8 µM; 97,000 tested, 0.79% active;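 active means inhibition above the screen-wide mean plus 3 SD, cut at about 35% in these data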
#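 Test system: Cy5-tagged RRE RNA duplex with fluorescein-tagged Rev peptide | Read-out: % inhibition of FRET ratio versus controls | Probe or stimulus: Labelled Rev peptide | Incubation: 5 min RNA-compound premix plus 15 min binding step, 25 °C | Technique: FRET fluorescence readout | Benchmarks: DMSO low control, neomycin B high control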
# Phagocytosis inh = inhibitors of macrophage phagocytosis, primary screen, imaging, J774A.1 cells, IgG beads; J774A.1 macrophage IgG-bead phagocytosis; 110,000 tested, 0.07% active; AID 1029, 2008; inhibition, % at 5 µM;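 active means inhibition above the mean of the plate negative controls plus 5 SD, cut at about 13% in these data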;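 further: phagocytic index as fraction of beads internalized from green versus red external bead signal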
# CD11b adhes enh = enhancers of CD11b/CD18 adhesion to fibrinogen, primary screen, K562 cells, luminescence; Integrin beta-2 (Homo sapiens) + Integrin alpha-M (Homo sapiens), P05107+P11215; ATPlite luminescence; activation, % at 10 µM; 93,000 tested, 0.07% active; AID 1499, 2009;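 active means 10 µM primary screen giving 50% or more activity, confirmed by 40% or more on retest at that dose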
# Target sequence (P05107 whole entry, looked up, other chains not shown): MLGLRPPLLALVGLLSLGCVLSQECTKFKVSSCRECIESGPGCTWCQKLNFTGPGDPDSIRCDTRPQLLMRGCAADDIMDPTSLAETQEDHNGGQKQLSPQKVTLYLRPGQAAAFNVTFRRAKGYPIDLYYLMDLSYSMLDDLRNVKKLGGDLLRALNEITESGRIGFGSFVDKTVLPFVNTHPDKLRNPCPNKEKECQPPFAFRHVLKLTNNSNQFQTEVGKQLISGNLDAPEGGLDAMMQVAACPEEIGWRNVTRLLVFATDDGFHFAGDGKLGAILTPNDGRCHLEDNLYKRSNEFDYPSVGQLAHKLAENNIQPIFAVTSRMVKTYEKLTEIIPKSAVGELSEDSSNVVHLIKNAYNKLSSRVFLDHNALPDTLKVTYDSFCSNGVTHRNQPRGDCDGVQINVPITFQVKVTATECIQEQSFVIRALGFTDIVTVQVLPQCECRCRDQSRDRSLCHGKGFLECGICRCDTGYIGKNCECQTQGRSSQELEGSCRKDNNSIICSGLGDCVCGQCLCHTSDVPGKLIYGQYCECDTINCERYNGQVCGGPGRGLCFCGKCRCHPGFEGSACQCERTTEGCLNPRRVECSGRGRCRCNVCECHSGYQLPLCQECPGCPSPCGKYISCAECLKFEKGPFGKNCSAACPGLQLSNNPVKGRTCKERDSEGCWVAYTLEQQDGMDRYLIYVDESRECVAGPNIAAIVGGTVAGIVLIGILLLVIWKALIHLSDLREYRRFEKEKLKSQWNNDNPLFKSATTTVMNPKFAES
# EphB4 antag = EphB4-ephrin-B2 interaction antagonists, primary screen, biochemical, TNYL-RAW peptide probe, fluorescence polarization | inhibition, % at 7 µM | 97,000 tested, 0.15% active | EphB4 LBD / TNYL-RAW-Alexa532 peptide | Ephrin type-B receptor 4 (Homo sapiens), P54760;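 active means inhibition above the screen-wide mean inhibition plus 3 SD, cut at about 15% in these data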
# Mac1 fbg inh = inhibitors of CD11b/CD18 adhesion to fibrinogen, primary screen, K562 cells, luminescence; ATPlite luminescence; Mn2+ added to activate the integrin; inhibition, % at 10 µM; 93,000 tested, 0.54% active; AID 1497, 2009;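 active means primary inhibition of 50% or more at 10 µM, then 40% or more on retest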
# Smad3 FoxH1 inh = Smad3/FoxH1 peptide binding inhibitors, primary screen, biochemical, TR-FRET | Mothers against decapentaplegic homolog 3 (Homo sapiens), P84022 | TR-FRET Smad3/Dy647-FoxH1 peptide binding, europium anti-His | inhibition, % at 25 µM | 88,000 tested, 0.29% active | AID 630, 2007;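 active means compounds that reduce the energy-transfer binding signal between the protein and its labelled peptide by more than half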
# Hits are given with their value; i = inactive; nt = not tested or not shown; [ ] = another dose, or the depositor's remark. An excerpt weighted towards active compounds, which were near 1.3% of everything screened.
SMILES,HIV Rev-RRE inh,Phagocytosis inh,CD11b adhes enh,EphB4 antag,Mac1 fbg inh,Smad3 FoxH1 inh
Cc1c(C)c2cc(Cl)c(O)c(CN(C)C)c2oc1=O,i,i,i,i,i,i
CCOC(=O)c1nn(-c2ccc(C)cc2)cc1C(=O)c1ccccc1,i,i,i,i,i,nt
O=C(NNC(=S)Nc1cccc(C(F)(F)F)c1)c1cccc(Cl)c1,nt,i,nt,nt,nt,nt
CC1(C)[C@@H]2CC[C@@]1(CS(=O)(=O)Nc1ccccc1)C(=O)C2,nt,nt,nt,nt,nt,i
Fc1ccc(NC(=S)Nc2cccc(Cl)c2)cc1,nt,i,nt,nt,nt,nt
COc1cc(NC(=O)COC(=O)Cc2ccc(-c3ccccc3)cc2)cc(OC)c1,nt,i,nt,nt,nt,nt
COCCCn1c(=N)c(C(N)=S)cc2c(=O)n3cccc(C)c3nc21,nt,nt,nt,nt,nt,i
CCNc1cc2oc(=O)c(CN3CCOCC3)c(C)c2cc1C,79,i,i,i,i,i
O=C(C1CC1)N1CCC(c2nc(-c3ccc(S(=O)(=O)NCC4CCCO4)cc3)no2)CC1 (centres undefined),i,i,i,i,62,i
Cc1ccc(OCC(=O)N2N=C(C(F)(F)F)CC2(O)C(C)(C)C)cc1C (centres undefined),i,nt,i,i,80,i
O=S(=O)(c1ccc2ccccc2c1)N1CCN(S(=O)(=O)c2ccc3ccccc3c2)CC1,nt,nt,nt,nt,nt,91
CCOc1ccccc1CNC(=O)c1cc2oc3ccccc3c2n1CC,i,186,i,i,i,i
CCOC(=O)c1oc2cccc(O)c2c1CN(Cc1ccccc1)C(C)=O,i,i,i,19,i,nt
CN(C)CCC(=O)[C@]1(O)CC[C@@H]2[C@H]3CC=C4C[C@@H](O)CC[C@]4(C)[C@@H]3CC[C@]21C,nt,nt,nt,nt,nt,i
O=[N+]([O-])c1ccc(O)c(/C=N/n2cnc3ccccc32)c1,nt,i,i,nt,104,nt
CC(=O)c1ccc(N2C(=O)C3C(C2=O)C(C(=O)c2ccc(Cl)cc2)N2CCCC32)cc1 (centres undefined),62,i,i,i,i,i
COc1ccc2cc(C(=O)CCC(=O)O)ccc2c1,nt,nt,nt,nt,nt,i
Cc1cccc(S(=O)(=O)C(C#N)c2nc3ccccc3nc2N2CCCC2)c1 (centres undefined),82[fluorescence artefact?],i,i,i,i,i
CCCCCCc1cc2cc(C(=O)NC)c(=N)oc2cc1O,70,i,i,i,i,nt
Cc1ccc2nc(-c3cccc(-c4nc5ccc(C)cc5o4)n3)oc2c1,nt,nt,nt,nt,nt,i
O=c1[nH]c2cc3c(cc2cc1C(c1nnnn1C1CCCCC1)N1CCSCC1)OCCO3 (centres undefined),51,nt,nt,i,nt,i
O=C(CCNC(=O)c1ccc(Cl)cc1)Nc1c(F)c(F)cc(F)c1F,nt,i,nt,nt,nt,nt
CCOC(=O)C1=C(CC)Nc2ccccc2N=C1NC(=O)Nc1ccc(Cl)c(Cl)c1,i,i,i,i,90,nt
FC(F)(F)c1cnc(NNC(=S)Nc2ccccc2Cl)c(Cl)c1,nt,i,i,nt,100,nt
CCOc1ccc(-n2nc3c(-n4ncc(C#N)c4N)nnc(C)c3c2C)cc1,i,nt,nt,i,nt,i
SMILES,HIV Rev-RRE inh,Phagocytosis inh,CD11b adhes enh,EphB4 antag,Mac1 fbg inh,Smad3 FoxH1 inh
Cc1ccccc1OCC(=O)N1N=C(C(F)(F)F)CC1(O)C(C)(C)C (centres undefined),i,nt,nt,i,nt,i
COc1ccc(S(=O)(=O)N(C)c2ccc(C(=O)NCCC(C)C)cc2)cc1,i,i,i,i,i,69
CC(C)(C)CC(C)(C)NC(=S)Nc1ccc2nc(-c3ccccn3)c(-c3ccccn3)nc2c1,76,i,i,i,i,nt
O=c1oc2cc(N=Cc3ccc4c(c3)OCO4)ccc2c2ccccc12,nt,nt,nt,nt,nt,i
COc1ccc(C(=O)[C@H](Br)[C@H](Br)C(=O)O)cc1,nt,nt,nt,nt,nt,i
Cc1onc(-c2ccccc2Cl)c1C(=O)Nc1nnc(-c2cccc([N+](=O)[O-])c2)s1,i,i,i,i,90,i
CCC1=NN2C(=N)/C(=C/c3c(C)nn(-c4ccccc4)c3Cl)C(=O)N=C2S1,nt,i,nt,nt,nt,nt
Cc1[nH]n(-c2ccc(S(=O)(=O)O)cc2)c(=O)c1N=Nc1ccccc1,nt,nt,nt,nt,nt,i
Cc1ccc2c(c1)C(c1ccncc1)=NNC(c1ccc(C(C)C)cc1)=N2,i,i,i,i,i,nt
N#C/C(=N\Nc1cccc2ccccc12)c1nnc2n1CCCCC2,nt,i,i,nt,i,nt
Cc1cc2nc([C@H](C)C(=O)c3ccc(Cl)cc3)c(=O)[nH]c2cc1C,nt,nt,nt,nt,nt,i
O=C1c2oc3ccccc3c(=O)c2C(c2cccc(Br)c2)N1Cc1ccco1 (centres undefined),i,i,60,i,i,i
O=C(COc1ccc(S(=O)(=O)NCc2ccccc2)cc1)NCC1CCCO1 (centres undefined),i,24,i,i,i,i
COc1ccc(-c2noc(CCC(=O)NCCCN3CCC(Cc4ccccc4)CC3)n2)cc1,i,i,i,i,61,i
CN1C(=O)c2cccc(NCCCCCCN3C(=O)c4ccccc4C3=O)c2C1=O,i,i,i,i,i,i
COC(=O)c1ccc2nc(C)c(C)nc2c1,i,nt,nt,i,nt,nt
CCN(CC(=O)O)C(=O)c1cccnc1,nt,nt,nt,nt,nt,i
CCCCc1ccc(S(=O)(=O)NCCc2ccncc2)cc1,i,i,i,i,65,i
CCN(CC)CCCN1C(=O)C(O)=C(C(C)=O)C1c1ccc(OC)cc1OC (centres undefined),nt,nt,nt,nt,nt,i
O=C1c2cccc(O)c2C(=O)c2c(O[C@@H]3O[C@H](CO)[C@@H](O)[C@H](O)[C@H]3O)cccc21,nt,nt,nt,nt,nt,70
CC(C)(C)C1CC=C2C(C#N)=C(N)C(C#N)(C#N)C(c3cccs3)C2C1 (centres undefined),49,i,i,i,i,i
CC(=O)Nc1ccc(Nc2c3c4c(cccc4n(C)c2=O)C(=O)c2ccccc2-3)cc1,nt,i,nt,nt,nt,nt
CCn1c(=O)c(C(=O)Nc2nc3ccccc3[nH]2)c(O)c2ccccc21,i,i,i,i,96,nt
COc1ccc(-c2cn3nc4c(nc3n2)CCCC4)cc1,98[fluorescence artefact?],i,i,i,i,i
CCOc1cc(/C=C2\C(=O)N(c3nc(-c4ccc(Br)cc4)cs3)N=C2c2ccccc2)ccc1O,58,i,i,i,i,i
SMILES,HIV Rev-RRE inh,Phagocytosis inh,CD11b adhes enh,EphB4 antag,Mac1 fbg inh,Smad3 FoxH1 inh
C=CCn1c(C#N)c(N)sc1=N,i,i,i,15,i,i
COCCNC(=O)C(=O)Nc1ccc(Br)cc1,i,nt,nt,i,nt,i
Cc1ccc(-c2noc(CCC(=O)NCCN3CCN(Cc4ccccc4)CC3)n2)cc1,i,i,i,i,i,i
CC1=C(C#N)C(=O)OC(C)(C)C1,43,i,i,i,i,i
CCOc1cc(/C=N/NC(N)=O)ccc1OC(=O)c1ccc(C)cc1,i,nt,i,i,i,nt
Cc1cc2oc(=O)cc(CN3CCOCC3)c2cc1C,i,i,i,i,i,i
